What was measured:
Rattus norvegicus = assay: Dose normalized AUC (0 to infinity) in Wistar rat at 2.41 mg/kg, po measured up to 4 hrs post dose; type: ADME, organism-based; settings: in vivo
[1] = target: C-X-C chemokine receptor type 4 (Homo sapiens, UniProt P61073); assay: Antagonist activity at CXCR4 (unknown origin)
How it was run: (§1)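 β-arrestin assays run in both agonist and antagonist modes across a panel of 18 CXC and CC chemokine receptors.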

[2] = target: C-C chemokine receptor type 2 (Homo sapiens, UniProt P41597); assay: Antagonist activity at CCR2 (unknown origin); how it was run: as §1
[3] = target: C-C chemokine receptor type 9 (Homo sapiens, UniProt P51686); assay: Antagonist activity at CCR9 (unknown origin); how it was run: as §1
Sequence of C-C chemokine receptor type 9 (P51686 whole entry): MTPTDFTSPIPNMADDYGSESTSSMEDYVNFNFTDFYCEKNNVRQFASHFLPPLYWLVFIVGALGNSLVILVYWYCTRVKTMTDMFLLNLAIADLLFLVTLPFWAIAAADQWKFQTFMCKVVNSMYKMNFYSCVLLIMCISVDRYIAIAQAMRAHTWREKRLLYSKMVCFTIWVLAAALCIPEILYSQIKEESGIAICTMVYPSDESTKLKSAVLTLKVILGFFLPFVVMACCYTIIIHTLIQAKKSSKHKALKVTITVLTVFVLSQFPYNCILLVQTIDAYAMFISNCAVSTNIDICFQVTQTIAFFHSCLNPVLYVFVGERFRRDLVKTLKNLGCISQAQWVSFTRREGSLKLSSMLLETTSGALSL

Sequence of C-C chemokine receptor type 2 (P41597 whole entry): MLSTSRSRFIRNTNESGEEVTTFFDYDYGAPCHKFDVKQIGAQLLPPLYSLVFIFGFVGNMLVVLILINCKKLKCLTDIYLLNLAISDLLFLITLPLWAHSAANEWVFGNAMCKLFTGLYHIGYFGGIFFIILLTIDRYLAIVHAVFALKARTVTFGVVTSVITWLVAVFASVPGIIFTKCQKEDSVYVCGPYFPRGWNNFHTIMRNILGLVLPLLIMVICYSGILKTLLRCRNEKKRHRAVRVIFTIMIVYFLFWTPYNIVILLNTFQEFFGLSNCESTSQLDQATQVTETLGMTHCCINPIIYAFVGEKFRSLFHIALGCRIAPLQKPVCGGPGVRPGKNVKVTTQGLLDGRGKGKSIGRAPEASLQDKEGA
Sequence of C-X-C chemokine receptor type 4 (P61073 whole entry): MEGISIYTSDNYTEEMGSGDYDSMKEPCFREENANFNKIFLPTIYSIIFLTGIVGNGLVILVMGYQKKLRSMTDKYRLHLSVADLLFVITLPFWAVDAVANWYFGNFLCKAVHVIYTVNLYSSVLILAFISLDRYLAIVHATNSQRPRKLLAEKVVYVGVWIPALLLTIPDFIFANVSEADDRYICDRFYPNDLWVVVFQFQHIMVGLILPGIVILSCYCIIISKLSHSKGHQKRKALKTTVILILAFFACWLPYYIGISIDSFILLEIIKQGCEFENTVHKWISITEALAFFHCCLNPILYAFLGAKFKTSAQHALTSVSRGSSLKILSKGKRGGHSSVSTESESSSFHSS

- AUC/dose (Rattus norvegicus): 860 ng·h/mL/mg/kg
- IC50 [1]: > 10 µM
- IC50 [2]: > 10 µM
- IC50 [3]: > 10 µM
SMILES: CC1=CCC[C@H]1NC(=O)Nc1ccc(Cl)c(S(=O)(=O)[C@@]2(C)CCOC2)c1O

Reference: ChEMBL document CHEMBL4033786, “Discovery of Novel 1-Cyclopentenyl-3-phenylureas as Selective, Brain Penetrant, and Orally Bioavailable CXCR2 Antagonists” (J Med Chem, 2018)
